Results: ChEMBL document CHEMBL1148636, “Novel analogues of degarelix incorporating hydroxy-, methoxy-, and pegylated-urea moieties at positions 3, 5, 6 and the N-terminus. Part III” (J Med Chem, 2006)
Converted amounts (≈) assume the structure as drawn. The source made the active and inactive calls. No cut-off for these calls is given here. Numbered stars: 1 amine (or outer) side, 2 acyl side, 3 side chain; on linkers, the order of the positions; unused ones are H or OH. Square brackets hold non-standard residues; d marks the D form. Side chains are listed from the residue outwards. Peptide text beside a SMILES is read from it. * marks the point of attachment. dPhe(4-NHCONH2) = NC(=O)Nc1ccc(C[C@@H](N)C(=O)O)cc1; Dihydroorotyl(S) = O=C1C[C@@H](C(=O)*)NC(=O)N1; dPhe(4-NH2) = Nc1ccc(C[C@@H](N)C(=O)O)cc1; dPhe(4-Cl) = N[C@H](Cc1ccc(Cl)cc1)C(=O)O; Phe(4-NH2) = Nc1ccc(C[C@H](N)C(=O)O)cc1; d2Nal = N[C@H](Cc1ccc2ccccc2c1)C(=O)O; Lys(iPr) = CC(C)NCCCC[C@H](N)C(=O)O; NHCH2CH2OCH2CH2OEt = CCOCCOCCN*; d3Pal = N[C@H](Cc1cccnc1)C(=O)O; Methoxycarbamoyl = CONC(=O)*; CO = O=C([*:1])[*:2]

Key:
[1] = target: T1, Gonadotropin-releasing hormone receptor (Homo sapiens, UniProt P30968); test: Antagonist activity at human GnRH receptor expressed in HEK293 cells as inhibition of GnRH-induced LH secretion by reporter gene assay; type: functional, cell-based
T1 sequence (P30968 whole entry): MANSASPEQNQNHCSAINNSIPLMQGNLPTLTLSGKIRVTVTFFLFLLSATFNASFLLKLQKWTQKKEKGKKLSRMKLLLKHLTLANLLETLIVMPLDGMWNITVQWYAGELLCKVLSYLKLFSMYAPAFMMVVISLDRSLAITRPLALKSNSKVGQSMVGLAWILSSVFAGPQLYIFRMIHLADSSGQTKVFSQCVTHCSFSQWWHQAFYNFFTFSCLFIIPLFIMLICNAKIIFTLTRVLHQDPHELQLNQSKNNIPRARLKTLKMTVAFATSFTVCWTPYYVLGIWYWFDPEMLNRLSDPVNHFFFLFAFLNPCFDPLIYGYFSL
Procedure, shortened: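 HEK293 cells stably expressing cloned human GnRH receptor plus luciferase reporter under LH alpha subunit promoter; plated 5 × 10^4 cells/well, overnight 37 °C. Compounds in 1% DMSO, 11 half-log concentrations in duplicate, 10 min preincubation, then GnRH 1 nM final, ≥5 h at 37 °C; luminescence read. Percent of control fitted to IC50; geometric mean of ≥2 independent experiments.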

Rattus norvegicus [2] = test: Antiovulatory activity in rat at 2 ug, sc; type: functional, organism-based
Procedure, shortened: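 Cycling rats (250-300 g) given peptide 2 μg in 200 μL saline or 5% DMSO in saline sc at noon on proestrus; scored as number of rats ovulating over total treated (8 per group).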

[3] = system: Mast cell (Rattus norvegicus); test: Histamine release in mast cells by ELISA
Rattus norvegicus [4] = test: Inhibition of GnRH-induced LH secretion in Sprague-Dawley rat at 50 ug, sc for 96 hrs; type: functional
Procedure, shortened: (§1)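 Male rats castrated ten days earlier (≥5 per group) injected sc with 50 μg peptide in 50 μL 5% mannitol (0.6% DMSO in the stock); vehicle controls run alongside. Tail-tip blood taken pre-dose and at 3, 72, 96, 120, 144, 168 and sometimes 192 h; plasma LH by RIA, all samples of one experiment in the same assay; >80% inhibition scored.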

Rattus norvegicus [5] = test: Inhibition of GnRH-induced LH secretion in Sprague-Dawley rat at 50 ug, sc for 72 hrs; type: functional; procedure, shortened: as §1
Rattus norvegicus [6] = test: Inhibition of GnRH-induced LH secretion in Sprague-Dawley rat at 50 ug, sc for 3 hrs; type: functional; procedure, shortened: as §1
Rattus norvegicus [7] = test: Inhibition of GnRH-induced LH secretion in Sprague-Dawley rat at 50 ug, sc for 120 hrs; type: functional; procedure, shortened: as §1

Structure (SMILES)	IC50 [1]	EC50 [3]	Activity (Rattus norvegicus [2])	Inhibition (Rattus norvegicus [4])	Inhibition (Rattus norvegicus [5])	Inhibition (Rattus norvegicus [6])	Inhibition (Rattus norvegicus [7])
CONC(=O)Nc1ccc(C[C@H](NC(=O)[C@H](CO)NC(=O)[C@@H](Cc2cccnc2)NC(=O)[C@@H](Cc2ccc(Cl)cc2)NC(=O)[C@@H](Cc2ccc3ccccc3c2)NC(C)=O)C(=O)N[C@H](Cc2ccc(NC(=O)NOC)cc2)C(=O)N[C@@H](CC(C)C)C(=O)N[C@@H](CCCCNC(C)C)C(=O)N2CCC[C@H]2C(=O)N[C@H](C)C(N)=O)cc1	910 pM	46 µg/mL (≈ 28.8 µM)	Active				
CONC(=O)Nc1ccc(C[C@H](NC(=O)[C@H](CO)NC(=O)[C@@H](Cc2cccnc2)NC(=O)[C@@H](Cc2ccc(Cl)cc2)NC(=O)[C@@H](Cc2ccc3ccccc3c2)NC(C)=O)C(=O)N[C@H](Cc2ccc(NC(N)=O)cc2)C(=O)N[C@@H](CC(C)C)C(=O)N[C@@H](CCCCNC(C)C)C(=O)N2CCC[C@H]2C(=O)N[C@H](C)C(N)=O)cc1 (Ac-[d2Nal][dPhe(4-Cl)][d3Pal]S[Phe(4-NH2)](Methoxycarbamoyl)[dPhe(4-NHCONH2)]L[Lys(iPr)]P[dA]-NH2)	600 pM				>80%		
CCOCCOCCNC(=O)Nc1ccc(C[C@H](NC(=O)[C@H](CO)NC(=O)[C@@H](Cc2cccnc2)NC(=O)[C@@H](Cc2ccc(Cl)cc2)NC(=O)[C@@H](Cc2ccc3ccccc3c2)NC(C)=O)C(=O)N[C@H](Cc2ccc(NC(N)=O)cc2)C(=O)N[C@@H](CC(C)C)C(=O)N[C@@H](CCCCNC(C)C)C(=O)N2CCC[C@H]2C(=O)N[C@H](C)C(N)=O)cc1 (Ac-[d2Nal][dPhe(4-Cl)][d3Pal]S[Phe(4-NH2)]([CO-NHCH2CH2OCH2CH2OEt])[dPhe(4-NHCONH2)]L[Lys(iPr)]P[dA]-NH2)		910 µg/mL (≈ 551 µM)	Active				
CONC(=O)Nc1ccc(C[C@@H](NC(=O)[C@H](Cc2ccc(NC(=O)NOC)cc2)N(C)C(=O)[C@H](CO)NC(=O)[C@@H](Cc2cccnc2)NC(=O)[C@@H](Cc2ccc(Cl)cc2)NC(=O)[C@@H](Cc2ccc3ccccc3c2)NC(C)=O)C(=O)N[C@@H](CC(C)C)C(=O)N[C@@H](CCCCNC(C)C)C(=O)N2CCC[C@H]2C(=O)N[C@H](C)C(N)=O)cc1	700 pM	43.1 µg/mL (≈ 26.8 µM)	Active				
CC(=O)Nc1ccc(C[C@H](NC(=O)[C@H](CO)NC(=O)[C@@H](Cc2cccnc2)NC(=O)[C@@H](Cc2ccc(Cl)cc2)NC(=O)[C@@H](Cc2ccc3ccccc3c2)NC(C)=O)C(=O)N[C@H](Cc2ccc(NC(C)=O)cc2)C(=O)N[C@@H](CC(C)C)C(=O)N[C@@H](CCCCNC(C)C)C(=O)N2CCC[C@H]2C(=O)N[C@H](C)C(N)=O)cc1 [ACYLINE]		461 µg/mL (≈ 301 µM)	Active				

Continued, in another order:

IC50 [1]	EC50 [3]	Structure (SMILES)	Activity (Rattus norvegicus [2])	Inhibition (Rattus norvegicus [4])	Inhibition (Rattus norvegicus [5])	Inhibition (Rattus norvegicus [6])	Inhibition (Rattus norvegicus [7])
510 pM		CONC(=O)Nc1ccc(C[C@@H](NC(=O)[C@H](Cc2ccc(NC(=O)[C@@H]3CC(=O)NC(=O)N3)cc2)NC(=O)[C@H](CO)NC(=O)[C@@H](Cc2cccnc2)NC(=O)[C@@H](Cc2ccc(Cl)cc2)NC(=O)[C@@H](Cc2ccc3ccccc3c2)NC(C)=O)C(=O)N[C@@H](CC(C)C)C(=O)N[C@@H](CCCCNC(C)C)C(=O)N2CCC[C@H]2C(=O)N[C@H](C)C(N)=O)cc1 (Ac-[d2Nal][dPhe(4-Cl)][d3Pal]S[Phe(4-NH2)](Dihydroorotyl(S))[dPhe(4-NH2)](Methoxycarbamoyl)L[Lys(iPr)]P[dA]-NH2)		>80%			
1120 pM	> 1000 µg/mL	CCOCCOCCNC(=O)Nc1ccc(C[C@H](NC(=O)[C@H](CO)NC(=O)[C@@H](Cc2cccnc2)NC(=O)[C@@H](Cc2ccc(Cl)cc2)NC(=O)[C@@H](Cc2ccc3ccccc3c2)NC(=O)NCCOCCOCC)C(=O)N[C@H](Cc2ccc(NC(N)=O)cc2)C(=O)N[C@@H](CC(C)C)C(=O)N[C@@H](CCCCNC(C)C)C(=O)N2CCC[C@H]2C(=O)N[C@H](C)C(N)=O)cc1	Active				
1610 pM		CCOCCOCCNC(=O)N[C@H](Cc1ccc2ccccc2c1)C(=O)N[C@H](Cc1ccc(Cl)cc1)C(=O)N[C@H](Cc1cccnc1)C(=O)N[C@@H](CO)C(=O)N[C@@H](Cc1ccc(NC(=O)[C@@H]2CC(=O)NC(=O)N2)cc1)C(=O)N[C@H](Cc1ccc(NC(=O)NOC)cc1)C(=O)N[C@@H](CC(C)C)C(=O)N[C@@H](CCCCNC(C)C)C(=O)N1CCC[C@H]1C(=O)N[C@H](C)C(N)=O ({NHCH2CH2OCH2CH2OEt-CO}-[d2Nal][dPhe(4-Cl)][d3Pal]S[Phe(4-NH2)](Dihydroorotyl(S))[dPhe(4-NH2)](Methoxycarbamoyl)L[Lys(iPr)]P[dA]-NH2)				>80%	
2980 pM	50.6 µg/mL (≈ 30.1 µM)	CCOCCOCCNC(=O)N[C@H](Cc1ccc2ccccc2c1)C(=O)N[C@H](Cc1ccc(Cl)cc1)C(=O)N[C@H](Cc1cccnc1)C(=O)N[C@@H](CO)C(=O)N[C@@H](Cc1ccc(NC(=O)NOC)cc1)C(=O)N[C@H](Cc1ccc(NC(N)=O)cc1)C(=O)N[C@@H](CC(C)C)C(=O)N[C@@H](CCCCNC(C)C)C(=O)N1CCC[C@H]1C(=O)N[C@H](C)C(N)=O	Active				
	> 1000 µg/mL	CC(=O)N[C@H](Cc1ccc2ccccc2c1)C(=O)N[C@H](Cc1ccc(Cl)cc1)C(=O)N[C@H](Cc1cccnc1)C(=O)N[C@@H](CO)C(=O)N[C@@H](Cc1ccc(NC(=O)[C@@H]2CC(=O)NC(=O)N2)cc1)C(=O)N[C@H](Cc1ccc(NC(N)=O)cc1)C(=O)N[C@@H](CC(C)C)C(=O)N[C@@H](CCCCNC(C)C)C(=O)N1CCC[C@H]1C(=O)N[C@H](C)C(N)=O [DEGARELIX] (Ac-[d2Nal][dPhe(4-Cl)][d3Pal]S[Phe(4-NH2)](Dihydroorotyl(S))[dPhe(4-NHCONH2)]L[Lys(iPr)]P[dA]-NH2)	Active				>80%
